Test results published in ChEMBL document CHEMBL1154833, “Curcuminoid analogs with potent activity against Trypanosoma and Leishmania species” (Eur J Med Chem, 2010).
pEC50: −log10 of the molar value.

tested on: Leishmania mexicana; experiment: Antileishmanial activity against Leishmania mexicana MNYC/BZ/62/M379 amastigotes after 48 hrs by alamar blue assay; type: functional, organism-based; conditions: Leishmania mexicana, MNYC/BZ/62/M379, 48 h; read-out: EC50
How it was run: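 Axenic L. mexicana MNYC/BZ/62/M379 amastigotes kept at 33 °C under CO2 in Schneider's Drosophila medium with 20% FBS and 0.3% gentamycin. Alamar Blue fluorescence read-out.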

SMILES | pEC50
COc1cc(CC/C=C/C(O)CCc2ccc(O)c(OC)c2)ccc1O (stereo not drawn) | 4.19
C=CCOc1ccc(/C=C/C(=O)CC(=O)/C=C/c2ccc(O)c(OC)c2)cc1OC | 4.92
COc1cc(/C=C/C(=O)CC(=O)/C=C/c2ccc(OC(=O)c3ccccc3)cc2)ccc1O | < 4.00
O=C(/C=C/c1ccc(O)cc1)CC(=O)/C=C/c1ccc(O)c(O)c1 | 4.68
COc1cc(/C=C/C(=O)CC(=O)/C=C/c2ccc(OC(=O)c3ccccc3)c(OC)c2)ccc1O | 4.12
C=CCOc1ccc(/C=C/C(=O)CC(=O)/C=C/c2ccc(OCC=C)c(OC)c2)cc1OC | < 4.00
COc1cc(/C=C/C(=O)CC(=O)/C=C/c2ccc(O)c(O)c2)ccc1O | 5.49
COc1ccc(/C=C/C(=O)CC(=O)/C=C/c2ccc(OC)c(OC)c2)cc1OC [TETRAMETHOXYCURCUMIN] | 5.00
COc1cc(CC/C=C/C(=O)CCc2ccc(O)c(OC)c2)ccc1O | 4.77

tested on: not listed separately; experiment: Selectivity index, ratio of EC50 for HEK cells to EC50 for Leishmania major Friedlin promastigotes; type: toxicity, cell-based, HEK293; conditions: human, HEK cells versus Leishmania major Friedlin promastigotes; read-out: Ratio EC50
How it was run: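 Ratio of HEK EC50 to parasite EC50. For HEK293T cells in DMEM with 10% newborn bovine serum at 37 °C and 5% CO2, doubling dilutions of compound were added for 16 h, then Alamar Blue, and fluorescence (em 590 nm) was read after another 24 h. L. major Friedlin promastigotes were grown in HOMEM with 10% FBS at 25 °C and tested by Alamar Blue. EC50 values came from sigmoid non-linear regression.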

SMILES | selectivity ratio
COc1ccc(/C=C/C(=O)CC(=O)/C=C/c2ccc(OC)c(OC)c2)cc1OC [TETRAMETHOXYCURCUMIN] | 70

tested on: Trypanosoma brucei brucei; experiment: Selectivity ratio of EC50 for Trypanosoma brucei brucei 427 to EC50 for Trypanosoma brucei brucei deltaTbat1-KO; type: functional; conditions: not given
How it was run: (§1)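 T. b. brucei bloodstream forms (strain 427, its ΔTbAT1 clone, and the pentamidine-adapted B48 line derived from it) cultured in HMI9 with 10% FBS at 37 °C under CO2. EC50 for each line from the Alamar Blue fluorescence assay with sigmoid fitting, and the ratio taken between lines.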

SMILES | Ratio EC50
O=C(/C=C/c1ccc(O)cc1)CC(=O)/C=C/c1ccc(O)c(O)c1 | 2.7

tested on: HEK293; experiment: Cytotoxicity against HEK293 cells after 16 hrs by alamar blue assay; type: cell-based, Homo sapiens; conditions: Homo sapiens, HEK293, 16 h; read-out: EC50
How it was run: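 HEK293T cells grown in DMEM-based medium with 10% newborn bovine serum at 37 °C, 5% CO2. Doubling dilutions of compound added for 16 h, then resazurin added. Fluorescence read at emission 590 nm after a further 24 h.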

SMILES | pEC50
COc1cc(CC/C=C/C(O)CCc2ccc(O)c(OC)c2)ccc1O (stereo not drawn) | 3.89
C=CCOc1ccc(/C=C/C(=O)CC(=O)/C=C/c2ccc(O)c(OC)c2)cc1OC | 3.57
COc1cc(/C=C/C(=O)CC(=O)/C=C/c2ccc(OC(=O)c3ccccc3)cc2)ccc1O | < 3.30
O=C(/C=C/c1ccc(O)cc1)CC(=O)/C=C/c1ccc(O)c(O)c1 | 4.52
COc1cc(/C=C/C(=O)CC(=O)/C=C/c2ccc(OC(=O)c3ccccc3)c(OC)c2)ccc1O | 4.03
C=CCOc1ccc(/C=C/C(=O)CC(=O)/C=C/c2ccc(OCC=C)c(OC)c2)cc1OC | < 3.30
COc1cc(/C=C/C(=O)CC(=O)/C=C/c2ccc(O)c(O)c2)ccc1O | 4.44
COc1ccc(/C=C/C(=O)CC(=O)/C=C/c2ccc(OC)c(OC)c2)cc1OC [TETRAMETHOXYCURCUMIN] | 3.70
COc1cc(CC/C=C/C(=O)CCc2ccc(O)c(OC)c2)ccc1O | 4.62

tested on: Trypanosoma brucei brucei; experiment: Antitrypanosomal activity against diminazene-resistant Trypanosoma brucei brucei deltaTbat1-KO after 48 hrs by alamar blue assay; type: functional, organism-based; conditions: not given

SMILES | pEC50
COc1cc(CC/C=C/C(O)CCc2ccc(O)c(OC)c2)ccc1O (stereo not drawn) | 4.38
C=CCOc1ccc(/C=C/C(=O)CC(=O)/C=C/c2ccc(O)c(OC)c2)cc1OC | 5.66
COc1cc(/C=C/C(=O)CC(=O)/C=C/c2ccc(OC(=O)c3ccccc3)cc2)ccc1O | 5.11
O=C(/C=C/c1ccc(O)cc1)CC(=O)/C=C/c1ccc(O)c(O)c1 | 5.74
COc1cc(/C=C/C(=O)CC(=O)/C=C/c2ccc(OC(=O)c3ccccc3)c(OC)c2)ccc1O | 5.42
C=CCOc1ccc(/C=C/C(=O)CC(=O)/C=C/c2ccc(OCC=C)c(OC)c2)cc1OC | 5.72
COc1cc(/C=C/C(=O)CC(=O)/C=C/c2ccc(O)c(O)c2)ccc1O | 5.96
COc1ccc(/C=C/C(=O)CC(=O)/C=C/c2ccc(OC)c(OC)c2)cc1OC [TETRAMETHOXYCURCUMIN] | 6.21
COc1cc(CC/C=C/C(=O)CCc2ccc(O)c(OC)c2)ccc1O | 7.09

tested on: Leishmania major; experiment: Antileishmanial activity against Leishmania major Friedlin promastigotes after 48 hrs by alamar blue assay; type: functional, organism-based; conditions: Leishmania major, Friedlin, 48 h; read-out: EC50
How it was run: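 L. major Friedlin promastigotes grown in HOMEM with 10% FBS at 25 °C. Alamar Blue fluorescence assay in 96-well plates. 3–6 independent experiments unless noted.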

SMILES | pEC50
COc1cc(CC/C=C/C(O)CCc2ccc(O)c(OC)c2)ccc1O (stereo not drawn) | 4.30
C=CCOc1ccc(/C=C/C(=O)CC(=O)/C=C/c2ccc(O)c(OC)c2)cc1OC | 5.24
COc1cc(/C=C/C(=O)CC(=O)/C=C/c2ccc(OC(=O)c3ccccc3)cc2)ccc1O | 4.70
O=C(/C=C/c1ccc(O)cc1)CC(=O)/C=C/c1ccc(O)c(O)c1 | 4.66
COc1cc(/C=C/C(=O)CC(=O)/C=C/c2ccc(OC(=O)c3ccccc3)c(OC)c2)ccc1O | 5.03
C=CCOc1ccc(/C=C/C(=O)CC(=O)/C=C/c2ccc(OCC=C)c(OC)c2)cc1OC | 4.60
COc1cc(/C=C/C(=O)CC(=O)/C=C/c2ccc(O)c(O)c2)ccc1O | 5.37
COc1ccc(/C=C/C(=O)CC(=O)/C=C/c2ccc(OC)c(OC)c2)cc1OC [TETRAMETHOXYCURCUMIN] | 5.55
COc1cc(CC/C=C/C(=O)CCc2ccc(O)c(OC)c2)ccc1O | 5.05

tested on: Trypanosoma evansi; experiment: Antitrypanosomal activity against Trypanosoma evansi ITMAV170475 after 48 hrs by alamar blue assay; type: functional, organism-based; conditions: ITMAV170475, 48 h
How it was run: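 Culture-adapted T. evansi ITMAV170475 seeded at 1.5 ×10⁵ trypanosomes/ml in HMI9/20% FBS. Exposed to compound for 48 h, then incubated with Alamar Blue for 24 h, all at 37 °C under CO2. Assay validated against hemocytometer cell counts. EC50 from a variable-slope sigmoid fit.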

SMILES | pEC50
C=CCOc1ccc(/C=C/C(=O)CC(=O)/C=C/c2ccc(O)c(OC)c2)cc1OC | 5.80
COc1cc(/C=C/C(=O)CC(=O)/C=C/c2ccc(OC(=O)c3ccccc3)cc2)ccc1O | 5.54
COc1cc(/C=C/C(=O)CC(=O)/C=C/c2ccc(OC(=O)c3ccccc3)c(OC)c2)ccc1O | 5.82
C=CCOc1ccc(/C=C/C(=O)CC(=O)/C=C/c2ccc(OCC=C)c(OC)c2)cc1OC | 5.25
COc1cc(/C=C/C(=O)CC(=O)/C=C/c2ccc(O)c(O)c2)ccc1O | 5.96
COc1cc(CC/C=C/C(=O)CCc2ccc(O)c(OC)c2)ccc1O | 6.77

tested on: Trypanosoma brucei brucei; experiment: Antitrypanosomal activity against multidrug-resistant Trypanosoma brucei brucei B48 after 48 hrs by alamar blue assay; type: functional, organism-based; conditions: B48, 48 h

SMILES | pEC50
COc1cc(CC/C=C/C(O)CCc2ccc(O)c(OC)c2)ccc1O (stereo not drawn) | 5.20
C=CCOc1ccc(/C=C/C(=O)CC(=O)/C=C/c2ccc(O)c(OC)c2)cc1OC | 4.92
COc1cc(/C=C/C(=O)CC(=O)/C=C/c2ccc(OC(=O)c3ccccc3)cc2)ccc1O | 5.11
O=C(/C=C/c1ccc(O)cc1)CC(=O)/C=C/c1ccc(O)c(O)c1 | 6.00
COc1cc(/C=C/C(=O)CC(=O)/C=C/c2ccc(OC(=O)c3ccccc3)c(OC)c2)ccc1O | 5.68
C=CCOc1ccc(/C=C/C(=O)CC(=O)/C=C/c2ccc(OCC=C)c(OC)c2)cc1OC | 5.24
COc1cc(/C=C/C(=O)CC(=O)/C=C/c2ccc(O)c(O)c2)ccc1O | 5.57
COc1ccc(/C=C/C(=O)CC(=O)/C=C/c2ccc(OC)c(OC)c2)cc1OC [TETRAMETHOXYCURCUMIN] | 6.11
COc1cc(CC/C=C/C(=O)CCc2ccc(O)c(OC)c2)ccc1O | 7.64

tested on: not listed separately; experiment: Selectivity index, ratio of EC50 for HEK cells to EC50 for Trypanosoma brucei brucei 427; type: toxicity, cell-based, HEK293; conditions: human, HEK cells versus Trypanosoma brucei brucei 427; read-out: Ratio EC50

SMILES | selectivity ratio
COc1cc(CC/C=C/C(O)CCc2ccc(O)c(OC)c2)ccc1O (stereo not drawn) | 3
COc1cc(CC/C=C/C(=O)CCc2ccc(O)c(OC)c2)ccc1O | 453

tested on: Trypanosoma brucei brucei; experiment: Selectivity ratio of EC50 for Trypanosoma brucei brucei B48 to EC50 for Trypanosoma brucei brucei 427; type: functional; conditions: not given; how it was run: as §1

SMILES | Ratio EC50
C=CCOc1ccc(/C=C/C(=O)CC(=O)/C=C/c2ccc(O)c(OC)c2)cc1OC | 5
C=CCOc1ccc(/C=C/C(=O)CC(=O)/C=C/c2ccc(OCC=C)c(OC)c2)cc1OC | 3.6
COc1cc(/C=C/C(=O)CC(=O)/C=C/c2ccc(O)c(O)c2)ccc1O | 3.1

tested on: not listed separately; experiment: Selectivity index, ratio of EC50 for HEK cells to EC50 for Trypanosoma brucei brucei B48; type: toxicity, cell-based, HEK293; conditions: human, HEK cells versus Trypanosoma brucei brucei B48; read-out: Ratio EC50

SMILES | selectivity ratio
COc1cc(CC/C=C/C(=O)CCc2ccc(O)c(OC)c2)ccc1O | > 1000

tested on: Trypanosoma brucei brucei; experiment: Antitrypanosomal activity against Trypanosoma brucei brucei 427 after 48 hrs by alamar blue assay; type: functional, organism-based; conditions: Trypanosoma brucei, 427, 48 h; read-out: EC50

SMILES | pEC50
COc1cc(CC/C=C/C(O)CCc2ccc(O)c(OC)c2)ccc1O (stereo not drawn) | 4.40
C=CCOc1ccc(/C=C/C(=O)CC(=O)/C=C/c2ccc(O)c(OC)c2)cc1OC | 5.62
COc1cc(/C=C/C(=O)CC(=O)/C=C/c2ccc(OC(=O)c3ccccc3)cc2)ccc1O | 5.43
O=C(/C=C/c1ccc(O)cc1)CC(=O)/C=C/c1ccc(O)c(O)c1 | 6.19
COc1cc(/C=C/C(=O)CC(=O)/C=C/c2ccc(OC(=O)c3ccccc3)c(OC)c2)ccc1O | 5.51
C=CCOc1ccc(/C=C/C(=O)CC(=O)/C=C/c2ccc(OCC=C)c(OC)c2)cc1OC | 5.80
COc1cc(/C=C/C(=O)CC(=O)/C=C/c2ccc(O)c(O)c2)ccc1O | 6.06
COc1ccc(/C=C/C(=O)CC(=O)/C=C/c2ccc(OC)c(OC)c2)cc1OC [TETRAMETHOXYCURCUMIN] | 6.35
COc1cc(CC/C=C/C(=O)CCc2ccc(O)c(OC)c2)ccc1O | 7.28
